Screens: PubChem, several laboratories
NR2E3 ag-1 = inhibitors of NR2E3-RetCOR corepressor binding, primary screen, NR2E3 agonist project, biochemical, TR-FRET, GST-NR2E3, biotin-RetCOR | Photoreceptor-specific nuclear receptor (Homo sapiens), Q9Y5X4 | 1536-well | inhibition of corepressor binding, % at 4.78 µM | actives 0.12% (n = 320,000);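 active = percent inhibition above the cutoff of mean plus 3 SD of all tested compounds, set per screening campaign, cut at about 20% in these data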;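 also: 0% = DMSO wells and 100% = biotin wells as full block of FRET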
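Assay system: NR2E3–RetCOR corepressor complex. Quantity: 1.35 nM GST-NR2E3. Buffer or medium: pH 7.5 Tris-based buffer. Reagent: biotinylated RetCOR corepressor at 7 nM final. Schedule: 5 h at 4 °C. Detection: TR-FRET, emission read at 617 and 671 nm. Replicates: one well per compound, singlicate testing.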
DAGLB inh = DAGLB lipase inhibitors, primary screen, biochemical, fluorescence, HTS; HEK293T DAGLB membrane lysate, EnzChek fluorogenic substrate; Diacylglycerol lipase-beta (Homo sapiens), Q8NCG7; inhibition, % at 5.17 µM; actives 0.059% (n = 340,000); AID 504411, 2011; in the data active = inhibition above about 34%;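 also: 0% = enzyme with vehicle and 100% = wells lacking enzyme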
Target sequence (Q8NCG7 whole entry, looked up): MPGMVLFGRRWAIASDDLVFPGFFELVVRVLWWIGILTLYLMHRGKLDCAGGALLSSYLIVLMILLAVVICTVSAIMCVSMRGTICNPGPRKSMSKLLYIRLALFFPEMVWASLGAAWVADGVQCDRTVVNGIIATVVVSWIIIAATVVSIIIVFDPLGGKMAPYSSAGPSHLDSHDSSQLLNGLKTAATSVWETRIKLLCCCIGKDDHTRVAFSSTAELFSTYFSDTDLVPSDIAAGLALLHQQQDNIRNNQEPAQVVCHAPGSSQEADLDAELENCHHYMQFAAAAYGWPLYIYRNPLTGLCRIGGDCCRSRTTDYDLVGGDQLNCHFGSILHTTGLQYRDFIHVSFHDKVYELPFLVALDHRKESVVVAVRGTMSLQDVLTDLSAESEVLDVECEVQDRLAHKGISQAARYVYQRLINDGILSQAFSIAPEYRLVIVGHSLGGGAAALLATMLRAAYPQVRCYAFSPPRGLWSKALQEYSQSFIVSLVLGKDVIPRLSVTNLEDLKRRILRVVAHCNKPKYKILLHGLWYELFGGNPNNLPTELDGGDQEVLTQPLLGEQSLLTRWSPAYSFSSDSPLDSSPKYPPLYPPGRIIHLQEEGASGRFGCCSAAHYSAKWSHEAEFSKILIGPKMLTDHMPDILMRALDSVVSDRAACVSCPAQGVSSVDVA
core dimer inh = inhibitors of HCV core protein dimerization, primary screen, biochemical, TR-FRET, high-throughput | AID 1899, 2009 | TR-FRET GST/Flag-core106 dimerization, 1536-well | actives 0.33% (n = 300,000) | inhibition, % at 5 µM;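 active = inhibition above the mean of all tested compounds plus 3 SD, set per screening campaign, cut at about 45% in these data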
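Assay system: tagged HCV core106 pair (GST and Flag); medium: KF-containing HEPES buffer, pH 7.45, DTT, CHAPS, BSA; also added: Eu donor and XL665 acceptor anti-tag antibodies; dosing: 5 µM single dose; timing: compound-protein-antibody incubation 4 h at 22.5 °C; signal: TR-FRET 671 and 617 nm emission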
MT1-MMP act inh = blockers of MT1-MMP proenzyme processing, primary screen, HT1080 RFP-PRO-GFP cells, GFP/RFP fluorescence; GFP/RFP ratio fluorescence, overnight; percent of plate control window, DMSO zero; actives 0.061% (n = 360,000); GFP/RFP ratio change, % at 20 µM; AID 651647, 2012;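 active = GFP/RFP ratio change of at least 30% with cell ATP level not reduced by more than half and red fluorescence within 50% of control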
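Assay system – RFP-PRO-GFP reporter HT1080 cells · Compound dosing – single dose of 20 µM compound, 1% DMSO final · Incubation – overnight compound exposure at 37 °C · Measure – GFP/RFP fluorescence ratio · Benchmarks – DMSO wells and RFP-L50D-GFP cells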
Vif imaging = HIV Vif self-association inhibitors, primary screen, imaging, HEK293T, single point; HEK293T cells, Vif self-association by quenched fluorescence, 24 h; actives 0.35% (n = 340,000); inhibition, % at 7.49 µM; AID 602346, 2012; in the data active = inhibition above about 50%, passing the limit was not always enough; inconclusive = no clear call, values can overlap the other calls; inactive = below about 31%
NR2E3 ag-2 = NR2E3 agonists in two-hybrid cells, primary screen, cell-based, luminescence, CHO-S, Gal4-NCOR/VP16-NR2E3. actives 0.35% (n = 360,000). inhibition of corepressor binding, % at 3.98 µM. luciferase;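 active = inhibition above the mean of all tested compounds plus 3 SD, cut at about 70% in these data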;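 also: 0% = DMSO with NR2E3 transfected cells and 100% = cells lacking NR2E3 construct; higher means lower luciferase signal from less NR2E3 corepressor binding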
* hit, by the source's call; i = inactive; ? = inconclusive; / = no result given. This is a sample that favours compounds with a hit; in the whole collection about 1.1% have one here.

SMILES	NR2E3 ag-1	DAGLB inh	core dimer inh	MT1-MMP act inh	Vif imaging	NR2E3 ag-2
CCc1ccc(C2=NNC(=Nc3c(C)n(C)n(-c4ccccc4)c3=O)SC2)cc1	-0.7	-0.1	10.1	-3.1	-1.3	-16.1
Cc1ccc(/C=N\NC(=O)c2cncc(Br)c2)o1	-0.5	0.6	-19.8	0.7	-2.1	-7.5
Cc1ccc([C@H]2C(C(=O)O)=C[C@@H](C(C)(C)C)N2S(=O)(=O)c2ccc(C)cc2)cc1	/	3.7	/	3.0	/	-30.5
Cc1ccc(-c2cc(C(=O)Nc3ccccc3C)c3ccccc3n2)o1	2.5	6.1	64.1*	-6.0	-2.7	-17.1
CCN(CC(=O)NCc1ccc(Cl)cc1)C(=O)c1cnc(Cl)c(Cl)c1	2.7	-2.8	-5.5	-4.0	10.4	0.1
COc1ccc(OC)c(C2(O)CSC(=Nc3cccnc3)N2Cc2ccco2)c1 (stereo unspecified)	-3.0	-2.0	2.1	-0.6	11.4	13.2
CCN=C1NN=C(c2cc(C)n(Cc3ccco3)c2C)CS1	3.3	3.5	48.3*	3.2	6.9	38.2
CCOC(=O)C1(Cc2cccc(OC)c2)CCN(CCO)CC1	3.7	-0.7	-1.7	-0.5	66.3*	-21.0
O=C1CCCCC1Nc1ccc2ccccc2c1 (stereo unspecified)	/	0.4	/	-5.4	7.7	-56.4
Cc1ccc(-c2nc3ccccc3s2)cc1NC(=S)NC(=O)/C=C/c1ccco1	1.2	0.8	51.7*	-3.4	-2.2	-103.3
CS(=O)(=O)c1ncc(Cl)c(C(=O)Nc2ccc(OC(F)F)cc2)n1	4.1	-6.5	3.3	-6.5	53.8*	9.8
Cc1cc(C)c2c(CC(=O)NC3CCS(=O)(=O)C3)coc2c1 (stereo unspecified)	0.2	0.3	-2.3	1.3	1.6	16.6
Cc1ccc(NC(=O)/C=C/c2ccco2)nc1	-1.5	1.8	4.0	15.7	51.4*	-73.0
CCCCCN=C(N)N/N=C/c1c[nH]c2ccc(OC)cc12	0.9	5.6	-0.7	-12.6	81.1*	18.9
Cc1ccc(S(=O)(=O)Nc2ccc(NC(=O)Nc3cccc(C(F)(F)F)c3)cc2)cc1	-0.7	-5.5	5.1	-3.8	-11.2	4.9
COC(=O)c1c(NC(=O)CSc2nnc(CNc3ccc(Cl)cc3)o2)sc(C)c1C	5.2	2.7	4.2	-1.3	72.4*	-19.1
CCCC1(C2CCCC2)NC(=O)NC1=O (stereo unspecified)	/	-1.7	/	1.3	96.8*	5.1
COc1ccccc1-c1cc(C(F)(F)F)nc(S(=O)(=O)CCCC(=O)Nc2cc(C)on2)n1	0.1	-5.2	4.3	8.9	60.2*	-14.3
Cc1ccc2nc(-c3cccnc3)c(Nc3ccccc3C)n2c1	3.3	4.3	4.5	7.1	-2.4	8.6
O=C(O)c1ccc(Cl)cc1NC(=O)C1CCN(S(=O)(=O)c2cccs2)CC1	/	5.3	/	-3.5	/	8.1
CCn1c(SCC(=O)NC(=O)NCc2ccco2)nc2sc(C)c(C)c2c1=O	-2.8	-0.2	51.2*	-6.9	-9.6	-14.2
O=C(O)c1ccsc1Cc1cccs1	/	-3.9	/	-4.6	-0.7	-59.1
O=C(c1ccc([N+](=O)[O-])o1)N1CCN(Cc2ccccc2)CC1	4.5	-0.6	4.2	15.2	3.6	41.6
O=c1c2ccccc2sn1-c1ccc(F)cc1	1.8	2.6	/	-5.0	0.6	40.7
CC(=O)Nc1nc(C)c(-c2csc(Nc3ccc(O)cc3)n2)s1	-3.5	2.9	-27.6	1.1	60.8*	-4.2
SMILES	NR2E3 ag-1	DAGLB inh	core dimer inh	MT1-MMP act inh	Vif imaging	NR2E3 ag-2
CNC(=O)c1c(NC(=O)c2ccco2)sc2c1CCCC2	1.5	1.3	1.2	-2.5	-6.0	-8.1
CCOC(=O)CNC(=O)c1ccc2[nH]c3c(c2c1)CCCC3	-1.8	-0.1	-0.5	0.5	71.9*	0.3
Cc1ccc(C(=O)NNC(=O)c2ccc(S(=O)(=O)N(C)c3ccccc3)cc2)cc1	/	-1.3	/	0.2	-2.9	-3.5
CS(=O)(=O)N(CC(=O)N1CCN(c2cccc(Cl)c2)CC1)C1CCCCC1	-3.9	0.9	0.7	-6.2	-7.3	-24.4
COc1ccc(NS(=O)(=O)c2cccc(C(=O)N3CCCCCC3)c2)cc1	-2.0	-1.6	1.3	0.1	-0.9	-0.8
Cc1ccc(C)n1Cc1ccc(C(=O)O)cc1	33.6*	-1.9	-47.3	-0.6	-2.9	-38.3
CC(=O)NC(=S)Nc1ccccc1F	0.3	0.0	1.6	-2.1	58.4*	-16.4
COc1ccc(N2Cc3cccc(C(=O)NC(C)CCc4ccco4)c3C2=O)cc1 (stereo unspecified)	2.2	-8.0	62.8*	-4.1	-10.3	-41.8
O=C(/C=C/c1ccco1)N1CCC(Cc2ccccc2)CC1	-0.5	-1.5	4.6	-4.6	64.9*	-25.6
COC(=O)c1ccc(NC(=O)c2cc(-c3ccncc3)nc3ccccc23)cc1	-2.7	-0.7	/	-7.5	14.4	-2.5
CC(OC(=O)/C=C/c1cccc(F)c1)C(=O)NC1CCCCC1C (stereo unspecified)	-1.6	-2.6	1.2	2.0	-3.5	-7.2
CCn1cc(CN2CCCC(C(=O)Nc3cccc(-c4cc5ccccc5[nH]4)c3)C2)c(C)n1 (stereo unspecified)	0.5	4.2	0.4	2.8	53.2*	-27.3
CCCCn1c(SCC(=O)Nc2ccc(NC(C)=O)cc2)nc2ccccc2c1=O	-0.2	0.2	-11.8	1.9	-8.9	-4.3
Cc1cc(C)c(C(=O)/C=C/c2ccc3c(c2)OCO3)c(=O)[nH]1	0.6	3.9	4.0	2.8	8.5	6.8
O=C(COC(=O)c1cc(Cl)ccc1[N+](=O)[O-])NC1CC1	/	-0.7	/	1.2	55.6*	-14.3
COc1ccc(NC(=O)CN2CCc3ccccc3C2)c([N+](=O)[O-])c1	1.0	-3.5	-1.0	2.2	9.9	-33.7
O=C(COc1ccccc1F)Nc1ccc2c(c1)CCC2	/	-19.2	/	1.3	-1.1	-5.3
CCOc1ccccc1N(CC(=O)NCC1CCCO1)C(=O)CCC(=O)Nc1nccs1 (stereo unspecified)	-0.3	0.9	5.4	1.7	60.6*	4.2
